Assay results taken from the RNAGym collection of RNA variant scans (doi:10.1038/s41586-018-0170-7).

B1: tRNA (parent)
chain: GUUCCGUUGGCGUAAUGGUAACGCGUCUCCCUCCUAAGGAGAAGACUGCGGGUUCGAGUCCCGUACGGAACG

Variants of: B1
Assay: yeast fitness, log relative to wild type (ln ratio); higher = fitter; tRNA-Arg(CCU), competitive growth, 37 C, 1 M NaCl
Outline: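 In BY4742 missing the chromosomal gene, a combinatorial tRNA-Arg(CCU) variant library was maintained on a HIS3 centromeric plasmid. Selection ran ~6.5 generations (~26.5 h) in SC-HIS 1M NaCl at 37 °C, following 4 generations in SC-HIS at 30 °C, with three outputs per input and variant counts by 125 bp paired-end Illumina sequencing. Fitness is the natural log of a genotype's generations relative to the wild type's, with generations taken as inverse-variance-weighted, OD-scaled log2 output/input frequency.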

Variant	yeast fitness (ln)
G1A G6A A43C C46U C66U A69G C71U	-0.252
U2C A43C C46U C66U A69G A70G C71U	-0.315
G1A U2C G6U C27U A43C C66A A69G A70G C71U	-0.272
G1A U2C G6U C46U A69G A70G	-0.0666
U2G C27U C66A A70G C71U	-0.201
C66A A69G C71U	-0.108
U2G C27U C66A A69G A70U C71U	-0.431
C27U A43C C66A A70U	-0.0654
G1A U2C C27U C66U A69G A70U C71U	-0.54
G1A G6A C27U	-0.134
G1A G6U C66A A69G A70U C71U	-0.432
G6U A43C C46U C66A A70G	-0.0224
G1A C27U C46U A70G C71U	-0.0653
U2C C27U A43C C46U C66U A70G	-0.0949
U2C G6A C27U A43C A69G A70U	-0.215
U2G G6U C27U A43C C46U C66A A69G A70U C71U	-0.386
U2C C27U A43C C46U C66A A70U C71U	-0.269
G6A C46U C66U A69G C71U	-0.0544
U2C G6U A43C C46U C66U A69G A70U	-0.211
U2C C27U A43C C46U C66U A70G C71U	-0.406
G6A C66A A70G	-0.0871

Variant	yeast fitness (ln)
G1A U2G G6U A70G	-0.235
U2G C27U A43C C46U C66U A69G C71U	-0.394
G1A G6U C27U A43C C46U C66A	-0.168
U2G G6A A69G C71U	-0.113
G1A U2C G6A A43C C66U A70U C71U	-0.301
U2G A69G A70U	-0.00206
U2C G6A C66U A70G C71U	-0.0109
U2G C66A A69G A70G	-0.148
U2G G6A A43C A69G A70U C71U	-0.364
G1A U2G G6U C27U A43C C46U C66A A70U	-0.309
G1A U2C A43C C66U A70G C71U	-0.272
G1A U2G C27U A70G	-0.142
G6A C27U A43C C66U A69G A70U C71U	-0.529
U2C C27U A43C A70G	-0.0248
U2G G6U A43C C46U C66U A70U C71U	-0.22
U2C G6A C27U C46U C66A A70U	-0.0453
G1A U2G G6U C27U A43C C66U A69G A70G	-0.337
G1A G6U A43C C46U C66U A69G A70G C71U	-0.333
U2G G6U C27U A43C A69G A70U C71U	-0.484
U2C A43C C46U C66U A70G C71U	-0.152
G1A U2G G6A C27U C46U A69G A70U	-0.233

Variant	yeast fitness (ln)
G1A C27U C46U C66U A70U C71U	-0.283
U2C G6A C27U A43C C46U A69G A70U C71U	-0.359
G1A U2G C27U A43C C66A A69G A70G C71U	-0.472
G1A U2G G6A A70U	-0.0829
U2C G6U C27U C46U C66A A69G A70U C71U	-0.319
G1A U2G G6A C27U A69G A70U	-0.256
G6A C27U C66U A70G C71U	-0.249
U2C G6A A43C C46U C66U A69G A70G C71U	-0.0188
G6U C46U A70U C71U	-0.189
G1A C27U C46U C66U A69G A70U	-0.286
U2C C27U A43C	-0.0586
G6U C66A A69G A70G C71U	-0.402
U2C C27U A43C A69G	-0.0976
U2C G6A A43C C46U A69G C71U	-0.0945
U2G C27U A70G C71U	-0.178
G6U A43C C46U C66A A70U C71U	-0.214
G1A U2G A43C C46U A69G A70G	-0.141
U2G G6A C66A A70G	-0.0981
G1A U2G G6U C27U C46U C66A A70G C71U	-0.239
G1A C27U C46U C66U A69G C71U	-0.311
G1A U2C G6U C66A A70G	-0.0212

Variant	yeast fitness (ln)
G1A A43C A69G	-0.145
G1A U2G C27U C66A A70U	-0.165
G1A U2C G6U A43C C66A A69G A70G C71U	-0.0437
G6A A43C C46U C66U A70G C71U	-0.144
G1A U2C A70U C71U	-0.0394
G1A U2G G6U C27U A43C C46U C66A A70U C71U	-0.626
G6U C27U C46U A69G	-0.15
U2G G6U C66A A69G C71U	-0.101
G1A U2C C27U A43C C46U C66A A70U	-0.106
U2G A43C C46U C66U A69G A70U C71U	-0.413
G1A U2C G6A A43C C46U A70G	-0.0508
G1A G6A A43C A70G	-0.12
G6A C27U C66U A69G A70G C71U	-0.256
G1A U2G C27U C66U A69G A70G C71U	-0.416
G1A G6A C27U C66A A70G C71U	-0.473
C27U A43C A69G A70U C71U	-0.419
U2G G6A A43C C46U C66U A69G C71U	-0.303
U2G A43C C66U A69G A70U C71U	-0.468
G6U C46U C71U	-0.413
U2C A43C C66A C71U	-0.169
U2C C27U A43C A69G A70U C71U	-0.266
